Source: PubChem BioAssay
RanGTP-Imp inh: inhibitors of RanGTP-importin-beta interaction, primary screen, biochemical, FRET, CFP-Ran, YFP-importin-beta, homogeneous. cell-free CFP-Ran/YFP-importin-beta FRET ratio. AID 2216. hit rate 1.1% among 300,000. inhibition, % (concentration not given with the values);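 active = more than half of the replicate wells show a fall in the fluorescence ratio signal beyond about 16%, limit read from the data, passing the limit was not always enough; inconclusive = exactly half of the replicate wells pass the set limit; inactive = fewer than half of replicates pass the limit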
Tb hexokinase: T. brucei hexokinase 1 inhibition; recombinant TbHK1, G6PDH-coupled NADH A340; inhibition, % at 10 µM; hit rate 0.11% among 220,000;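 active = inhibition of 50% or more in the single-dose primary screen; inactive = inhibition below 50%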
Runt-SMMHC FRET: blocks binding of human RUNX1 Runt domain to CBFb-SMMHC; Cerulean-Runt/Venus-CBFb-SMMHC FRET ratio 530/480, 1 h; inhibition, % at 20 µM; hit rate 0.74% among 220,000; AID 1434;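 active = mean inhibition across duplicate retests at 20 µM reaching about 50%, limit read from the data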;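 note: inhibitors lower the FRET ratio by blocking Runt binding to CBFb-SMMHC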
p97 inhibitor: human p97 ATPase inhibition; recombinant p97 ATPase, Kinase-Glo ATP luminescence, 3 h; inhibition, % at 8 µM; hit rate 0.42% among 220,000; AID 1481; in the data active = inhibition above about 15%
Target sequence (P55072 whole entry, looked up): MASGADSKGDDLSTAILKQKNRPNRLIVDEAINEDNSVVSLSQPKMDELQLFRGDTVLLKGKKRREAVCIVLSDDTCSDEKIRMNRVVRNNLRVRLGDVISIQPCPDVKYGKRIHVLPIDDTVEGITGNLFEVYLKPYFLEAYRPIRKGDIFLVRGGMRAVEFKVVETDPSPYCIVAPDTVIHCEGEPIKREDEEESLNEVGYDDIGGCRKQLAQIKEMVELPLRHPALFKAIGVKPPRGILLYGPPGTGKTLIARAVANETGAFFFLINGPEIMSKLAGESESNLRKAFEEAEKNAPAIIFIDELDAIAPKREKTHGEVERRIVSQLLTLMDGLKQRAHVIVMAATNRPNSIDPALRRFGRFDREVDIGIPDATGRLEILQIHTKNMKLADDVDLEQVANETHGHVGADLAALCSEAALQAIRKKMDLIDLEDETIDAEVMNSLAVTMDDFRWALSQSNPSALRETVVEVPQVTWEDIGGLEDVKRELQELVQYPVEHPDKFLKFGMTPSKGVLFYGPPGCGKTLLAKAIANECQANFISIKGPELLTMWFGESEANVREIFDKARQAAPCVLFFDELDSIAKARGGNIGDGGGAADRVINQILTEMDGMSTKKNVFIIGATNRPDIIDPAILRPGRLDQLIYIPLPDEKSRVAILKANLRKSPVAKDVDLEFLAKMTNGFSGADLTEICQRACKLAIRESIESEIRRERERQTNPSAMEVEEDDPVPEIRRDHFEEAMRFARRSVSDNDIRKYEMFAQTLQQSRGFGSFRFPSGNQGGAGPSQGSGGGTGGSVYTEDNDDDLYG
Hck-Nef inh: inhibitors of human Hck kinase activated by Nef; inhibition, % at 20 µM; P08631; hit rate 0.68% among 220,000; Recombinant Hck-YEEI plus Nef, Z-Lyte FRET kinase assay;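 active = Hck-Nef kinase inhibition above about 50%, limit read from the data; inactive = inhibition below that limit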
Runt-CBFb FRET: blocks binding of human RUNX1 Runt domain to CBFb. Q01196+Q13951. hit rate 0.46% among 220,000. Cerulean-Runt/Venus-CBFb FRET ratio 530/480, 1 h. inhibition, % at 20 µM;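 active = inhibition over about 50% at 20 µM in the single-dose screen, limit read from the data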
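Assay system: Cerulean-Runt domain / Medium: Tris 50 mM pH 7.5, KCl, K2SO4, 0.01% BSA / Timing: protein complex preformed 1 h, compound exposure 1 h, room temperature, dark / Measured by: FRET, excitation 422 nm, emission at 530 and 480 nm / Evaluation: loss of energy transfer signal / Control set: 5 µM unlabeled CBFb as full-inhibition high control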
Hck Nef conf: confirmation of Hck-Nef kinase inhibitors | shares compounds with Hck-Nef inh | Recombinant Hck-YEEI:Nef, Z-Lyte FRET kinase assay | calls only at 10 µM | hit rate 28% among 1,300 | AID 463188;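 active = average inhibition of at least 50%, with Z-scores no higher than 3 in both the phospho-tyrosine peptide and fluorescence counterscreens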
A number is an active result; 0 = inactive; ? = inconclusive; - = no result shown; + = active, no number. This is a sample that favours compounds with a hit; in the whole collection about 2.1% have one here.

SMILES	RanGTP-Imp inh	Tb hexokinase	Runt-SMMHC FRET	p97 inhibitor	Hck-Nef inh	Runt-CBFb FRET	Hck Nef conf
Cc1ccc(CNC(=O)c2oc3ccc(S(=O)(=O)N4CCC5(CC4)OCCO5)cc3c2C)cc1	0	0	0	0	0	0	-
COc1ccc(-c2cc(C(F)(F)F)c3c(n2)sc2c(O)cc(=O)[nH]c23)c(OC)c1	0	0	0	0	0	0	-
CCN(C(=O)c1cccc(NC(=O)c2ccccc2)c1)C1CCCCC1	0	-	-	-	-	-	-
CCOC(=O)CN1C(=O)C(O)=C(C(C)=O)C1c1ccccc1 (stereo unspecified)	0	0	0	0	0	0	-
CC(Oc1ccc2ccc(=O)oc2c1)C(=O)c1ccccc1 (stereo unspecified)	0	0	0	0	0	0	-
COc1ccc(C2CC(c3cccs3)=NN2c2ccc(C=O)cc2)cc1 (stereo unspecified)	0	0	73.1	0	53.9	0	0
Cc1ccc(/C=N/Nc2ncnc3nc[nH]c23)cc1	0	0	0	0	93	0	+
CCC(C)NC(=O)C1c2cc(OC)c(OC)cc2C(=O)N(C)C1c1cccs1 (stereo unspecified)	0	0	0	0	0	0	-
CCCCN1C=CC(=C2C(=O)c3ccccc3C2=O)C=C1	0	0	0	0	0	0	-
O=C(OCCN(C1=NS(=O)(=O)c2ccccc21)c1ccc(Cl)cc1)c1ccco1	0	0	0	0	0	0	-
CCS/C(N)=N/N=C/c1cc(C)ccc1O	0	0	0	0	51.3	0	0
Cc1c(Br)c(=O)oc2c(Br)c(O)ccc12	0	0	86.1	0	71.3	0	0
c1ccc(-c2ccc(C3=Nn4c(nnc4-c4cccs4)SC3)cc2)cc1	0	0	0	0	0	0	-
COc1cc(NS(=O)(=O)c2ccc(NC(=S)NC(=O)/C=C/c3ccco3)cc2)ncn1	0	0	0	0	90.7	0	+
N#C/C(=C(/O)COC(=O)Cc1c[nH]c2ccccc12)c1nc2ccccc2[nH]1	0	0	0	0	60	0	+
CCOC(=O)c1nnn2c1nc(Nc1cccc(C(F)(F)F)c1)c1ccccc12	0	0	0	0	66	0	0
O=C(Nc1nnc(SCc2c(Cl)cccc2Cl)s1)c1ccc2ncsc2c1	0	0	0	0	110.5	0	+
N#Cc1c(NC(=O)CN2CCN(S(=O)(=O)c3ccc4c(c3)OCCO4)CC2)sc2c1CCC2	0	0	0	0	53.4	0	0
O=C(CSc1nc2ncc(Cl)cc2[nH]1)Nc1ccccc1-c1ccccc1	0	-	-	-	-	-	-
O=C(CCCOc1ccccc1)Nc1ccc(S(=O)(=O)Nc2ccccn2)cc1	0	0	0	0	0	0	-
Cc1ccc(-n2cccc2/C=C2\C(=N)N3N=C(c4ccco4)SC3=NC2=O)cc1	-	0	0	0	69.9	0	+
O=C(/C=C/c1ccco1)NC(=S)Nc1ccccc1O	0	0	0	0	53.7	0	+
O=C(/C=C\c1ccco1)NC(=S)Nc1ccccc1O	0	0	0	0	58.7	0	0
Fc1ccccc1/C=N/Nc1ncnc2nc[nH]c12	0	0	0	0	56	0	+
O=C(NCc1ccco1)c1cnn2c(C(F)(F)F)cc(-c3cccs3)nc12	?	0	52	0	0	0	-
SMILES	RanGTP-Imp inh	Tb hexokinase	Runt-SMMHC FRET	p97 inhibitor	Hck-Nef inh	Runt-CBFb FRET	Hck Nef conf
O=C(O)COc1ccc2c(c1)O/C(=C\c1ccco1)C2=O	25	-	-	-	-	-	-
Nn1cnc2c(c1=O)C1(CCCCC1)Cc1ccccc1-2	26	0	0	0	0	0	-
Cc1ccc(NC(=O)Cn2c(O)c(N=NC(=O)c3cc([N+](=O)[O-])ccc3O)c3ccccc32)cc1	0	0	0	0	68	0	+
COc1ccc(-c2nnn(CC(=O)NCCc3ccc(OC)c(OC)c3)n2)cc1	0	0	0	0	97	0	0
COc1ccc(N2CCN(CCNC(=O)CCS(=O)(=O)c3cccc4nsnc34)CC2)cc1	0	0	0	0	0	0	-
COc1cc(/C=C/C(=O)OCC(=O)Nc2sc3c(c2C#N)CCC(C)C3)ccc1OCC#N (stereo unspecified)	0	0	0	0	50.9	0	0
COCCCn1c(C(=O)N2CC(C)OC(C)C2)cc2c(=O)n3cccc(C)c3nc21 (stereo unspecified)	0	-	-	-	-	-	-
Cc1c(N=C2C=CC(=O)c3ccccc32)c(=O)n(-c2ccccc2)n1C	0	0	0	0	51	0	0
O=C1CN(C(=O)COC(=O)/C=C/c2ccco2)c2ccccc2N1	?	0	0	0	53.1	0	0
Cc1cc2oc(=O)cc(CN3CCOCC3)c2cc1C(C)C	0	-	-	-	-	-	-
Cc1ccc(-n2c(C)nc3c(cnn3-c3ccc(F)cc3)c2=O)cc1C	0	0	0	0	0	0	-
CC(=O)NC12CC3CC(C1)CC(C(=O)Nc1nc4ccc(F)cc4s1)(C3)C2	0	-	-	-	-	-	-
Nc1cc2ccncc2c2ccccc12	0	0	0	0	52.4	0	0
Oc1ccc(/C=N/Nc2ncnc3nc[nH]c23)cc1	0	0	0	0	95	0	+
CCC(=O)Nc1cccc(-c2cnc3ccccc3n2)c1	0	0	0	0	0	0	-
COc1ccc(N2CCN(c3nc4ccccc4n3CC(=O)c3ccccc3)CC2)cc1	0	0	0	0	0	0	-
COc1ccc(CCn2c(=N)c(S(=O)(=O)c3ccccc3)cc3c(=O)n4ccccc4nc32)cc1	0	-	-	-	-	-	-
COc1ccc(-c2cc(=O)oc3cc(OCC(=O)c4cccc([N+](=O)[O-])c4)ccc23)cc1	0	0	0	0	80	0	0
O=P(O)(O)c1ccccc1OCCOCCOc1ccccc1P(=O)(O)O	-	0	0	0	0	0	-
CC(C)CCNC(=O)NC(=O)COc1ccccc1C#N	0	0	0	0	0	0	-
COc1cc(OC)cc(C(=O)N=c2sc3ccccc3n2C)c1	0	0	0	0	81	0	0
C=CCn1c(SCC(=O)Nc2ccc(-c3nc4ccc(C)cc4s3)cc2)nnc1-c1ccccc1	0	0	0	0	78	0	+
CN(C(=O)c1sc2nc(N3CCOCC3)c3c(c2c1N)CCCC3)c1ccccc1	0	0	0	0	53	0	0
C=CCN(c1ccccc1C(=O)NCC(=O)O)S(=O)(=O)c1ccc(C)cc1	0	0	0	0	0	0	-
Cc1ccc(Nc2nc3nonc3[nH]c2=O)cc1Cl	0	0	0	0	0	0	-
CCOC(=O)C1Nc2ccc(C(=O)O)cc2C2C=CCC12 (stereo unspecified)	0	-	-	-	-	-	-
